This is an account of results in ChEMBL document CHEMBL4354826, “Structure-Based Discovery of SD-36 as a Potent, Selective, and Efficacious PROTAC Degrader of STAT3 Protein” (J Med Chem, 2019).

One may read the pKi as −log10 of the Ki, conventionally taken in molar units. What is called pIC50 is −log10 of the IC50, conventionally taken in molar units. In general, DC50 refers to the concentration giving 50% degradation.

In assay [1] the target is T1, Signal transducer and activator of transcription 3 (Homo sapiens, UniProt P40763). Briefly: Binding affinity to recombinant human His/SUMO-tagged STAT3 (127 to 688 residues) expressed in Escherichia coli Rosetta (DE3) incubated for 1 hr by fluorescence polarization assay. (In fluorescence polarisation assays a small probe gives low polarisation when free and higher when bound to something large.)

The nature of assay [2]: Antiproliferative activity against human MOLM16 cells assessed as reduction in cell viability incubated for 4 days by cell-titer glo luminescent assay. The assay is classed as functional, cell-based. The following applies: MOLM16, 96 h. An outline of the steps: (§1)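 Viability assay: cells incubated with serially diluted compounds for 4 days, viability read by CellTiter-Glo luminescence; IC50 from concentration–response.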

The target in assay [3] is T2, Protein cereblon/Signal transducer and activator of transcription 1-alpha/beta (Homo sapiens) (UniProt P42224+Q96SW2). Briefly: Protac activity at CRBN/STAT1 in human MOLM16 cells assessed as degradation of STAT1 at 10 uM incubated for 4 hrs by Western blot analysis. The assay is classed as cell-based. An outline of the steps:
(§2)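 Molm-16 cells treated 4 h with test compound at 0.01–10 μM, or control compounds at 10 μM. Lysates separated by SDS–PAGE, transferred to PVDF, blocked 1 h in 5% blocker/TBST, probed for each STAT protein, and detected by chemiluminescence.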

Assay [4] has as its target T3, Protein cereblon/Signal transducer and activator of transcription 3 (Homo sapiens, UniProt P40763+Q96SW2). Briefly: Protac activity at CRBN/STAT3 in human MOLM16 cells assessed as degradation of STAT3 at 1 uM incubated for 4 hrs by Western blot analysis. It counts as cell-based. The method in brief: (§3)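 Molm-16 cells treated 4 h with serially diluted compound. Lysates immunoblotted (SDS–PAGE, PVDF, 5% blocker/TBST, chemiluminescence) for total STAT3 and pSTAT3 Y705. DC50 taken as the concentration reducing total STAT3 by 50%.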
A general note: Immunoblotting shows a protein as a band on a membrane.

The target in assay [5] is T4, Protein cereblon/Signal transducer and activator of transcription 6 (Homo sapiens) (UniProt P42226+Q96SW2). Briefly: Protac activity at CRBN/STAT6 in human MOLM16 cells assessed as degradation of STAT6 at 10 uM incubated for 4 hrs by Western blot analysis. It counts as cell-based. The method in brief: as §2
The target in assay [6] is T5, Protein cereblon/Signal transducer and activator of transcription 5A (Homo sapiens) (UniProt P42229+Q96SW2). Briefly: Protac activity at CRBN/STAT5A in human SUDHL1 cells assessed as degradation of STAT5A at 10 uM incubated for 18 hrs by Western blot analysis. It counts as cell-based. An outline of the steps: (§4)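 SU-DHL-1 cells treated 18 h with test compound at 0.01–10 μM, or control compounds at 10 μM. Lysates separated by SDS–PAGE, transferred to PVDF, blocked 1 h in 5% blocker/TBST, probed for each STAT protein, and detected by chemiluminescence.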
T5 sequence (P42229 whole entry, looked up): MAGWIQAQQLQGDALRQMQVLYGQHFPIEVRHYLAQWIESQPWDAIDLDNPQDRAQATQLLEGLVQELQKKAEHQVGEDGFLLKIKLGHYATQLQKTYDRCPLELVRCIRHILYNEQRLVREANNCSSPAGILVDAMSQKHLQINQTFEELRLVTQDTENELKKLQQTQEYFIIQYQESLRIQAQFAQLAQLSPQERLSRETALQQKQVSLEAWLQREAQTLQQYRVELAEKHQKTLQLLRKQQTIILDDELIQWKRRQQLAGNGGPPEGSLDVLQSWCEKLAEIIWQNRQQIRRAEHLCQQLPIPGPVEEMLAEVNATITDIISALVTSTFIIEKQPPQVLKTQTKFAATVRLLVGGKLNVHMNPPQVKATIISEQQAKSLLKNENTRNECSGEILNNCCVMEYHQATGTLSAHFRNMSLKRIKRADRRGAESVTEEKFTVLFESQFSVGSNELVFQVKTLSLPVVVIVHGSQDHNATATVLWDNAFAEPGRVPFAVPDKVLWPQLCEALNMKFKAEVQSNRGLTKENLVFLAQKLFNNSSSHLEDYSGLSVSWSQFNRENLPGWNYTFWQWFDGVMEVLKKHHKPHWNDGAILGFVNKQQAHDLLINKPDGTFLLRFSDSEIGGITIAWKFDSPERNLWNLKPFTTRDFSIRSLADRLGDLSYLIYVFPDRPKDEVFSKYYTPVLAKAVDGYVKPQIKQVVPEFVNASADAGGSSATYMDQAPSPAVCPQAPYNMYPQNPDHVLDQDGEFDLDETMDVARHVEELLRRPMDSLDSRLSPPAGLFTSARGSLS
T5 sequence (Q96SW2 whole entry, looked up): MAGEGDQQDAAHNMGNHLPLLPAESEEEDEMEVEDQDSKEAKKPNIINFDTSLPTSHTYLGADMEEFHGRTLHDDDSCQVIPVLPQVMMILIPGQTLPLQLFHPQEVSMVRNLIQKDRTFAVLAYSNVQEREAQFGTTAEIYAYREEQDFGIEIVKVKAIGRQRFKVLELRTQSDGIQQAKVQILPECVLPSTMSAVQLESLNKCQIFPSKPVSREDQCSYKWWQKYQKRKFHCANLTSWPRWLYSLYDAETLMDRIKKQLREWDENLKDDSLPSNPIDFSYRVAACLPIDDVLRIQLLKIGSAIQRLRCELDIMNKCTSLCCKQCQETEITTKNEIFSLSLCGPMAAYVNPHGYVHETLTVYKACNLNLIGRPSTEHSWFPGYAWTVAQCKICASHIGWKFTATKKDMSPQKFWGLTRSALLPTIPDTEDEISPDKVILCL

Assay [7] has as its target T3, Protein cereblon/Signal transducer and activator of transcription 3. Briefly: Protac activity at CRBN/STAT3 in human SUDHL1 cells assessed as degradation of STAT3 incubated for 16 hrs by Western blot analysis. It counts as cell-based.
Target sequence in this assay (P40763 whole entry): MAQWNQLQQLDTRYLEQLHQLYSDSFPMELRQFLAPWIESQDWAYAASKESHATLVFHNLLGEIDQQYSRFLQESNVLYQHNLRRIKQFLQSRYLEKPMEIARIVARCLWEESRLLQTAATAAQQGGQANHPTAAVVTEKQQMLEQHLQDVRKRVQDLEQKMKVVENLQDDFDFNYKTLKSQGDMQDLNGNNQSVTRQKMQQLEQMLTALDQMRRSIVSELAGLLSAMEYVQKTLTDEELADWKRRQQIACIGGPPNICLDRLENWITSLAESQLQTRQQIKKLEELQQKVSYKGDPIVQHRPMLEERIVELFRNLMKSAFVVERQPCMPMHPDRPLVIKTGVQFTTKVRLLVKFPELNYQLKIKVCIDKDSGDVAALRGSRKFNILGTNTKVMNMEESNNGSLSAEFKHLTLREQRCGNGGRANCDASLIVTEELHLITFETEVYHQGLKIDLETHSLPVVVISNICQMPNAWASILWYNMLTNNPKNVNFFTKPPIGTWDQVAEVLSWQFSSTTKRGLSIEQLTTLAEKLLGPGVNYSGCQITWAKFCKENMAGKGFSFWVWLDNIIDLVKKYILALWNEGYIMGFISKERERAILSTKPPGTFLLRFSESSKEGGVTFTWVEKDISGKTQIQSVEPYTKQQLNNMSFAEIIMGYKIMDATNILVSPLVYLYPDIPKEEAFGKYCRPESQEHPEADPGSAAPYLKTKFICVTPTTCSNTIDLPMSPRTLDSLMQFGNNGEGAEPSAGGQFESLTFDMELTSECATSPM
Target sequence in this assay (Q96SW2 whole entry): as the sequence (Q96SW2 whole entry, looked up) above
Assay [8] deals with T6, Protein cereblon/Signal transducer and activator of transcription 4 (Homo sapiens) (UniProt Q96SW2+Q14765). Nature of the assay: Protac activity at CRBN/STAT4 in human MOLM16 cells assessed as degradation of STAT4 at 10 uM incubated for 4 hrs by Western blot analysis. It counts as cell-based. An outline of the steps: as §2
T6 sequence (Q14765 whole entry, looked up): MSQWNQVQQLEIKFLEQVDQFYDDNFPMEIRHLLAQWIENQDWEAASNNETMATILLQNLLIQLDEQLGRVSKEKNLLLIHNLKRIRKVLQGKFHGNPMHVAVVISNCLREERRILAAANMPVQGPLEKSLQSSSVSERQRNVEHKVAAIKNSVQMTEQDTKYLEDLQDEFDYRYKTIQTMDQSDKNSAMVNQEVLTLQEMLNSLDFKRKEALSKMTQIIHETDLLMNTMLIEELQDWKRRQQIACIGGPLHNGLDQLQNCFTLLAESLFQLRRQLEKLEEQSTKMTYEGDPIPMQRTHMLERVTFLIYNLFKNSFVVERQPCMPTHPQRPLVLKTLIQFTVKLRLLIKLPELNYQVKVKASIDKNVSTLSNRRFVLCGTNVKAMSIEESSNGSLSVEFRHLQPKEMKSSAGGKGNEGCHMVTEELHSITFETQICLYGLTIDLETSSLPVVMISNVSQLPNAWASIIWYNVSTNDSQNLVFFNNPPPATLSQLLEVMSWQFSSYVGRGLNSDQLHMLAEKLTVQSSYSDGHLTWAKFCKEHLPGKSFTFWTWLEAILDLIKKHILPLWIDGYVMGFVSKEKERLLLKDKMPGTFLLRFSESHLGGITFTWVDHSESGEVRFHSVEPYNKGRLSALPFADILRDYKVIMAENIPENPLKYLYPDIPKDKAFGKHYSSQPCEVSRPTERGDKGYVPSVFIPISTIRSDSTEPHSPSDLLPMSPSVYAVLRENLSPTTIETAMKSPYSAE
T6 sequence (Q96SW2 whole entry, looked up): as the sequence (Q96SW2 whole entry, looked up) above
Assay [9] addresses T3, Protein cereblon/Signal transducer and activator of transcription 3. Nature of the assay: Protac activity at CRBN/STAT3 in human MOLM16 cells assessed as degradation of STAT3 at 10 uM incubated for 4 hrs by Western blot analysis. The assay is classed as cell-based. The method in brief:
as §2

Assay [10] has the same target. Briefly: Protac activity at CRBN/STAT3 in human SUDHL1 cells assessed as degradation of phosphorylated STAT3 Y705 upto 10 uM incubated for 16 hrs by Western blot analysis. The assay is classed as cell-based.
The target is the same in assay [11]. Nature of the assay: Protac activity at CRBN/STAT3 in human SUDHL1 cells assessed as degradation of STAT3 upto 10 uM incubated for 16 hrs by Western blot analysis. It counts as cell-based.
Assay [12] has as its target T5, Protein cereblon/Signal transducer and activator of transcription 5A (Homo sapiens). Nature of the assay: Protac activity at CRBN/STAT5A in human MOLM16 cells assessed as degradation of STAT5A at 10 uM incubated for 4 hrs by Western blot analysis. It counts as cell-based. The method in brief: as §2
The target of assay [13] is T2, Protein cereblon/Signal transducer and activator of transcription 1-alpha/beta (Homo sapiens). Nature of the assay: Protac activity at CRBN/STAT1 in human SUDHL1 cells assessed as degradation of STAT1 at 10 uM incubated for 18 hrs by Western blot analysis. It counts as cell-based. The method in brief: as §4
Assay [14] has as its system SU-DHL-1. Nature of the assay: Antiproliferative activity against human SUDHL1 cells assessed as reduction in cell viability incubated for 4 days by cell-titer glo luminescent assay. The assay is classed as functional, cell-based. The settings on record: SU-DHL-1, 96 h. The method in brief: as §1
Assay [15] addresses T7, Protein cereblon/Signal transducer and activator of transcription 2 (Homo sapiens) (UniProt Q96SW2+P52630). Briefly: Protac activity at CRBN/STAT2 in human SUDHL1 cells assessed as degradation of STAT2 at 10 uM incubated for 18 hrs by Western blot analysis. It counts as cell-based. The method in brief: as §4
For assay [16], the target named is T4, Protein cereblon/Signal transducer and activator of transcription 6 (Homo sapiens). Nature of the assay: Protac activity at CRBN/STAT6 in human SUDHL1 cells assessed as degradation of STAT6 at 10 uM incubated for 18 hrs by Western blot analysis. It counts as cell-based. An outline of the steps:
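SU-DHL-1 cells exposed to compound over 0.01–10 μM, or controls at 10 μM, for 18 h. Lysates separated by SDS–PAGE and transferred to PVDF. Membranes blocked 1 h in 5% blocker/TBST, probed with primary then secondary antibodies, and developed by chemiluminescence for STAT1, STAT2, STAT4, STAT5A/B, STAT6 and STAT3.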

Assay [17] addresses T3, Protein cereblon/Signal transducer and activator of transcription 3. Briefly: Protac activity at CRBN/STAT3 in human MOLM16 cells assessed as degradation of STAT3 incubated for 4 hrs by Western blot analysis. It counts as cell-based. An outline of the steps: as §3
Target sequence in this assay (P40763 whole entry): as the sequence (P40763 whole entry) above
Target sequence in this assay (Q96SW2 whole entry): as the sequence (Q96SW2 whole entry, looked up) above
Assay [18] concerns the target T8, Protein cereblon/Signal transducer and activator of transcription 5B (Homo sapiens) (UniProt P51692+Q96SW2). Nature of the assay: Protac activity at CRBN/STAT5B in human SUDHL1 cells assessed as degradation of STAT5B at 10 uM incubated for 18 hrs by Western blot analysis. The assay is classed as cell-based. An outline of the steps:
as §4

Assay [19] addresses T3, Protein cereblon/Signal transducer and activator of transcription 3. Nature of the assay: Protac activity at CRBN/STAT3 in human MOLM16 cells assessed as degradation of phosphorylated STAT3 Y705 at 1 uM incubated for 4 hrs by Western blot analysis. It counts as cell-based. The method in brief:
as §3

For assay [20] the target is unchanged. Briefly: Protac activity at CRBN/STAT3 in human SUDHL1 cells assessed as degradation of STAT3 at 10 uM incubated for 18 hrs by Western blot analysis. It counts as cell-based. An outline of the steps: as §4
Assay [21] addresses T8, Protein cereblon/Signal transducer and activator of transcription 5B (Homo sapiens). Nature of the assay: Protac activity at CRBN/STAT5B in human MOLM16 cells assessed as degradation of STAT5B at 10 uM incubated for 4 hrs by Western blot analysis. The assay is classed as cell-based. An outline of the steps:
as §2

Assay [22] has as its target T7, Protein cereblon/Signal transducer and activator of transcription 2 (Homo sapiens). Nature of the assay: Protac activity at CRBN/STAT2 in human MOLM16 cells assessed as degradation of STAT2 at 10 uM incubated for 4 hrs by Western blot analysis. The assay is classed as cell-based. The method in brief: as §2
In assay [23] the target is T6, Protein cereblon/Signal transducer and activator of transcription 4 (Homo sapiens). Briefly: Protac activity at CRBN/STAT4 in human SUDHL1 cells assessed as degradation of STAT4 at 10 uM incubated for 18 hrs by Western blot analysis. It counts as cell-based. The method in brief:
as §4

The target in assay [24] is T3, Protein cereblon/Signal transducer and activator of transcription 3. Briefly: Protac activity at CRBN/STAT3 in human SUDHL1 cells assessed as degradation of STAT3 upto 5 uM incubated for 16 hrs by Western blot analysis. The assay is classed as cell-based.
For assay [25] the target is unchanged. Briefly: Protac activity at CRBN/STAT3 in human SUDHL1 cells assessed as degradation of phosphorylated STAT3 Y705 upto 5 uM incubated for 16 hrs by Western blot analysis. It counts as cell-based.
Assay [26] has the same target. Briefly: Protac activity at CRBN/STAT3 in human MOLM16 cells assessed as degradation of STAT3 up to 10 uM incubated for 4 hrs by Western blot analysis. The assay is classed as cell-based. An outline of the steps: as §3
For assay [27], the system named is Mus musculus. Nature of the assay: In vivo degradation of STAT3 in CD1 mouse at 25 mg/kg, iv measured upto 48 hrs by Western blot analysis. It counts as functional, organism-based. An outline of the steps: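 Female CD-1 mice given a single intravenous dose in 10% PEG400 + 90% PBS, or vehicle. Euthanized at set time points. Spleen harvested and lysates immunoblotted for STAT3.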

Assay [28] has as its target T1, Signal transducer and activator of transcription 3. Nature of the assay: Binding affinity to STAT3 (unknown origin).

pIC50, pKi: −log10 of the molar value. The source made the active and inactive calls. The rule behind the calls is not given here. Some results are limits rather than exact numbers.

T8 sequence (P51692 whole entry, looked up): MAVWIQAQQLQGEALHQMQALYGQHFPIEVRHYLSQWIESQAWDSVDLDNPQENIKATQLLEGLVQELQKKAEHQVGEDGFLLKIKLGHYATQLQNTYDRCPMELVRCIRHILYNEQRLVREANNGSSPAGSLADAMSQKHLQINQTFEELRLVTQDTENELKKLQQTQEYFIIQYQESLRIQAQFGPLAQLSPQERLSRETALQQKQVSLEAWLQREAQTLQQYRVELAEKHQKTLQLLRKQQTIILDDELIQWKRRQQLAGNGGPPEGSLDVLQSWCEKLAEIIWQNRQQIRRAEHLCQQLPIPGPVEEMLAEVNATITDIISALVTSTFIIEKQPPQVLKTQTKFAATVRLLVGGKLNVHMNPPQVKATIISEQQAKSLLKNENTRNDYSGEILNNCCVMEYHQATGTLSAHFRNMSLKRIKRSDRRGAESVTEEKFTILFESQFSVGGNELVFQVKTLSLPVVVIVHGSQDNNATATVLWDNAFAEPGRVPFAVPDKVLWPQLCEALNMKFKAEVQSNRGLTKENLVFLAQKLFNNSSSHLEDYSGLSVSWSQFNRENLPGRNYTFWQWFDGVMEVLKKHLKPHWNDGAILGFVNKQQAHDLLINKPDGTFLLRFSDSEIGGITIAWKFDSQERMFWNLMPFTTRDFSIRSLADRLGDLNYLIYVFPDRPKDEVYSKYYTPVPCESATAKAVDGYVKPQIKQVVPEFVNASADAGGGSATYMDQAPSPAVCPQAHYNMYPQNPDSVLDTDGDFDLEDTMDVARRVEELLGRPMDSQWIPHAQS
T8 sequence (Q96SW2 whole entry, looked up): as the sequence (Q96SW2 whole entry, looked up) above

As to `CC(=O)N1CC[C@H]2CC[C@@H](C(=O)N[C@@H](CCC(N)=O)C(=O)NC(c3ccccc3)c3ccccc3)N2C(=O)[C@@H](NC(=O)c2cc3cc(C(F)(F)P(=O)(O)O)ccc3[nH]2)C1`, the negative-log Ki (pKi) in assay [1] was 7.85. Also, the values for the pIC50 in assay [2] and in assay [14] were 5.19 and below 5.00, respectively. Besides, the outcome in assay [3], in assay [4], in assay [5], in assay [6], in [8] and in assay [9] was inactive. Also, the outcome in assay [10], in assay [11], in assay [12], in assay [13], in [15] and in assay [16] was inactive. The result in assay [18], in [19], in assay [20], in assay [21], in assay [22] and in assay [23] was inactive. For the same molecule, the DC50 in assay [7] and in assay [17] was above 10 µM throughout.
As for `C/C(=C\C(=O)N[C@H]1CN(C(=O)CCCCCC#Cc2cccc3c2CN(C2CCC(=O)NC2=O)C3=O)CC[C@H]2CC[C@@H](C(=O)N[C@@H](CCC(N)=O)C(=O)NC(c3ccccc3)c3ccccc3)N2C1=O)c1ccc(C(F)(F)P(=O)(O)O)cc1` (some centres not stated), the pIC50 in [2] was 5.90; in assay [14], below 5.00. For the same molecule, the values for the DC50 in assay [7] and in assay [17] were above 10 µM and 4.45 µM, respectively. The result in [24] and in assay [25] was inactive.
On to `CN1C(=O)CCC(N2Cc3c(C#CCCCCCC(=O)N4CC[C@H]5CC[C@@H](C(=O)N[C@@H](CCC(N)=O)C(=O)NC(c6ccccc6)c6ccccc6)N5C(=O)[C@@H](NC(=O)c5cc6cc(C(F)(F)P(=O)(O)O)ccc6[nH]5)C4)cccc3C2=O)C1=O` (some centres not stated), for which the values for the pIC50 in assay [2] and in [14] were 5.28 and below 5.00, respectively. Further, the outcome in [3], in assay [5], in [6], in assay [8], in [9] and in [10] was inactive. For the same molecule, the result in assay [11], in assay [12], in assay [13], in assay [15], in [16] and in assay [18] was inactive. For the same molecule, the outcome in assay [20], in assay [21], in assay [22] and in [23] was inactive. The DC50 in assay [7] and in [17] was above 10 µM throughout. Moreover, the Activity in assay [26] came to 0%.
Take `NC(=O)CC[C@H](NC(=O)[C@@H]1CC[C@@H]2CCN(C(=O)NCCCCC#Cc3cccc4c3CN(C3CCC(=O)NC3=O)C4=O)C[C@H](NC(=O)c3cc4cc(C(F)(F)P(=O)(O)O)ccc4[nH]3)C(=O)N21)C(=O)NC(c1ccccc1)c1ccccc1` (some centres not stated): the pIC50 was 7.04 in assay [2] and 6.37 in [14]. Besides, the DC50 in assay [7] is 0.011 µM; in assay [17], 0.05 µM. For the same molecule, the result in assay [27] was Active.
For the molecule `NC(=O)CC[C@H](NC(=O)[C@@H]1CC[C@@H]2CCCC[C@H](NC(=O)c3cc4cc(CP(=O)(O)O)ccc4[nH]3)C(=O)N21)C(=O)NCc1ccccc1`, the pKi in assay [28] is 6.12.
On to `NC(=O)CC[C@H](NC(=O)[C@@H]1CC[C@@H]2CCN(C(=O)CCCCCC#Cc3cccc4c3C(=O)N(C3CCC(=O)NC3=O)C4=O)C[C@H](NC(=O)c3cc4cc(C(F)(F)P(=O)(O)O)ccc4[nH]3)C(=O)N21)C(=O)NC(c1ccccc1)c1ccccc1` (some centres not stated), for which the pIC50 was 6.24 in assay [2] and below 5.00 in assay [14]. Also, the values for the DC50 in [7] and in [17] were above 10 µM and 3.54 µM, respectively. Moreover, the outcome in assay [24] and in [25] was inactive.
